Experimental data: ChEMBL document CHEMBL1156919, “Synthesis and induction of apoptosis signaling pathway of ent-kaurane derivatives” (Bioorg Med Chem, 2010)
Calls of active or inactive are those of the source. The calls are words filed in the database; no cut-off is given here.

How the values were obtained:
[1] = tested on: RAW264.7; assay: Increase in Bax protein expression in mouse RAW264.7 cells at 5 uM by Western blot; assay type: functional, cell-based
Method in brief: (§1)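 RAW 264.7 cells incubated with 5 μM and sampled at several time points. Cytosolic extracts run on SDS–PAGE (10–15% gels) and blotted to PVDF. Probed for p53, Bax, Bcl-2, Bcl-xl, XIAP, IAP-1 and IAP-2, then HRP secondary and chemiluminescence. β-actin served as loading control. Protein measured by Bio-Rad assay.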

[2] = tested on: RAW264.7; assay: Induction of apoptosis in mouse RAW264.7 cells assessed as caspase 8 activation at 5 uM in presence of 40 uM caspase inhibitor z-VAD after 24 hrs by fluorimetric assay; assay type: functional, cell-based
Method in brief: (§2)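 RAW cells treated with 5 μM for 24 h, with or without 40 μM z-VAD. Caspase activity read fluorimetrically in cytosolic extracts. Substrates: Ac-DEVD-AMC for caspase-3, Ac-IETD-AFC for caspase-8, Ac-LEHD-AFC for caspase-9. Means ± SD of three independent experiments run in triplicate.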

[3] = tested on: RAW264.7; assay: Induction of apoptosis in mouse RAW264.7 cells at 1 to 25 uM after 24 hrs by flow cytometry; assay type: functional, cell-based
Method in brief: (§3)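 RAW 264.7 cells exposed to 1–25 μM for 24 h. Stained with 0.005% (w/v) propidium iodide and analysed at once by flow cytometry. Apoptotic and necrotic fractions taken from a forward scatter versus PI fluorescence dot plot. Means ± SD of three independent experiments in triplicate.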

[4] = tested on: RAW264.7; assay: Induction of apoptosis in mouse RAW264.7 cells at 5 uM in presence of 40 uM caspase inhibitor z-VAD after 24 hrs by flow cytometry; assay type: functional, cell-based
Method in brief: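 RAW 264.7 cells given 5 μM for 24 h, with or without 40 μM z-VAD. Stained with 0.005% (w/v) PI and analysed by flow cytometry. Apoptotic percentage taken from a forward scatter versus PI fluorescence dot plot. Three independent experiments in triplicate, means ± SD.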

[5] = Toxicity in thioglycolate-induced mouse peritoneal macrophages assessed as reduction in cell viability after 24 hrs by MTT assay; assay type: cell-based; conditions: peritoneal macrophage cell
Method in brief: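 Primary peritoneal macrophages from thioglycolate-injected mice exposed to a range of concentrations for 24 h. Viability read by MTT at 37 °C for 4 h, formazan dissolved in DMSO, absorbance at 540 nm. Three independent experiments in duplicate, means ± SD.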

[6] = tested on: HT-29; assay: Cytotoxicity against human HT-29 cells assessed as reduction in cell viability after 24 hrs by MTT assay; assay type: functional, cell-based; conditions: HT-29, 24 h
Method in brief: (§4)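 Cancer cells kept in DMEM with 10% FBS, L-glutamine and antibiotics. Exposed to 1–100 μM for 24 h, then MTT at 37 °C for 4 h. Formazan dissolved in DMSO and read at 540 nm. Triplicate wells, at least three independent experiments. Viability reduction expressed against untreated cultures. IC50 is the concentration giving 50% loss of viability.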

[7] = tested on: HepG2; assay: Cytotoxicity against human HepG2 cells assessed as reduction in cell viability after 24 hrs by MTT assay; assay type: functional, cell-based; conditions: HepG2, 24 h; method in brief: as §4
[8] = Toxicity in thioglycolate-induced mouse peritoneal macrophages assessed as induction of apoptosis after 24 hrs by flow cytometry; assay type: cell-based; conditions: peritoneal macrophage cell
Method in brief: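 Peritoneal macrophages collected from thioglycolate-injected mice and treated across a concentration range for 24 h. Stained with PI and analysed by flow cytometry for apoptotic percentage. Means ± SD of three independent experiments done in duplicate.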

[9] = tested on: RAW264.7; assay: Decrease in Bcl-xl protein expression in mouse RAW264.7 cells at 5 uM by Western blot; assay type: functional, cell-based; method in brief: as §1
[10] = tested on: HeLa; assay: Cytotoxicity against human HeLa cells assessed as reduction in cell viability after 24 hrs by MTT assay; assay type: functional, cell-based; method in brief: as §4
[11] = tested on: RAW264.7; assay: Induction of apoptosis in mouse RAW264.7 cells assessed as caspase 9 activation at 5 uM after 24 hrs by fluorimetry; assay type: functional, cell-based; method in brief: as §2
[12] = tested on: RAW264.7; assay: Induction of apoptosis in mouse RAW264.7 cells assessed as caspase 8 activation at 5 uM after 24 hrs by fluorimetry; assay type: functional, cell-based; method in brief: as §2
[13] = tested on: RAW264.7; assay: Induction of apoptosis in mouse RAW264.7 cells at 1 uM after 24 hrs by flow cytometry; assay type: functional; method in brief: as §3
[14] = tested on: RAW264.7; assay: Decrease in IAP protein expression in mouse RAW264.7 cells at 5 uM by Western blot; assay type: functional, cell-based; method in brief: as §1
[15] = tested on: RAW264.7; assay: Induction of apoptosis in mouse RAW264.7 cells assessed as caspase 3 activation at 5 uM in presence of 40 uM caspase inhibitor z-VAD after 24 hrs by fluorimetric assay; assay type: functional, cell-based; method in brief: as §2
[16] = tested on: RAW264.7; assay: Cytotoxicity against mouse RAW264.7 cells assessed as reduction in cell viability after 24 hrs by MTT assay; assay type: functional, cell-based; conditions: RAW264.7, 24 h
Method in brief: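 RAW 264.7 mouse macrophage line kept in RPMI 1640 with 10% FBS, L-glutamine and antibiotics. Treated with 1–100 μM for 24 h, then MTT at 37 °C for 4 h. Formazan taken up in DMSO and read at 540 nm. Triplicate, at least three independent experiments. IC50 is the concentration giving 50% loss of viability relative to untreated cells.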

[17] = tested on: RAW264.7; assay: Induction of apoptosis in mouse RAW264.7 cells assessed as caspase 9 activation at 5 uM in presence of 40 uM caspase inhibitor z-VAD after 24 hrs by fluorimetric assay; assay type: functional, cell-based; method in brief: as §2
[18] = tested on: RAW264.7; assay: Increase in p53 protein expression in mouse RAW264.7 cells at 5 uM by Western blot; assay type: functional, cell-based; method in brief: as §1
[19] = tested on: RAW264.7; assay: Induction of apoptosis in mouse RAW264.7 cells assessed as caspase 3 activation at 5 uM after 24 hrs by fluorimetry; assay type: functional, cell-based; method in brief: as §2
[20] = tested on: RAW264.7; assay: Decrease in Bcl-2 protein expression in mouse RAW264.7 cells at 5 uM by Western blot; assay type: functional, cell-based; method in brief: as §1

SMILES: C=C1C(=O)[C@@]23CC[C@H]4[C@@](C)(CCC[C@@]4(C)C(=O)OC)[C@@H]2CC[C@@H]1C3
- Activity [1]: Active
- Activity [2]: inactive
- Activity [3]: Active
- Activity [4]: inactive
- Activity [5]: Non-toxic
- IC50 [6]: 30 µM
- IC50 [7]: 75 µM
- Activity [8]: Non-toxic
- Activity [9]: Active
- IC50 [10]: 50 µM
- Activity [11]: Active
- Activity [12]: Active
- Activity [13]: 50%
- Activity [14]: Active
- Activity [15]: inactive
- IC50 [16]: 1 µM
- Activity [17]: inactive
- Activity [18]: Active
- Activity [19]: Active
- Activity [20]: Active
